{
  "source": "ChEMBL document CHEMBL4428067",
  "about": "“Drug Discovery against Psoriasis: Identification of a New Potent FMS-like Tyrosine Kinase 3 (FLT3) Inhibitor, 1-(4-((1H-Pyrazolo[3,4-d]pyrimidin-4-yl)oxy)-3-fluorophenyl)-3-(5-(tert-butyl)isoxazol-3-yl)urea, That Showed Potent Activity in a Psoriatic Animal Model” (J Med Chem, 2016)",
  "key": {"[1]": {"molecular_target": "T1, Receptor-type tyrosine-protein kinase FLT3 (Mus musculus) (UniProt Q00342)", "T1 sequence (whole entry)": "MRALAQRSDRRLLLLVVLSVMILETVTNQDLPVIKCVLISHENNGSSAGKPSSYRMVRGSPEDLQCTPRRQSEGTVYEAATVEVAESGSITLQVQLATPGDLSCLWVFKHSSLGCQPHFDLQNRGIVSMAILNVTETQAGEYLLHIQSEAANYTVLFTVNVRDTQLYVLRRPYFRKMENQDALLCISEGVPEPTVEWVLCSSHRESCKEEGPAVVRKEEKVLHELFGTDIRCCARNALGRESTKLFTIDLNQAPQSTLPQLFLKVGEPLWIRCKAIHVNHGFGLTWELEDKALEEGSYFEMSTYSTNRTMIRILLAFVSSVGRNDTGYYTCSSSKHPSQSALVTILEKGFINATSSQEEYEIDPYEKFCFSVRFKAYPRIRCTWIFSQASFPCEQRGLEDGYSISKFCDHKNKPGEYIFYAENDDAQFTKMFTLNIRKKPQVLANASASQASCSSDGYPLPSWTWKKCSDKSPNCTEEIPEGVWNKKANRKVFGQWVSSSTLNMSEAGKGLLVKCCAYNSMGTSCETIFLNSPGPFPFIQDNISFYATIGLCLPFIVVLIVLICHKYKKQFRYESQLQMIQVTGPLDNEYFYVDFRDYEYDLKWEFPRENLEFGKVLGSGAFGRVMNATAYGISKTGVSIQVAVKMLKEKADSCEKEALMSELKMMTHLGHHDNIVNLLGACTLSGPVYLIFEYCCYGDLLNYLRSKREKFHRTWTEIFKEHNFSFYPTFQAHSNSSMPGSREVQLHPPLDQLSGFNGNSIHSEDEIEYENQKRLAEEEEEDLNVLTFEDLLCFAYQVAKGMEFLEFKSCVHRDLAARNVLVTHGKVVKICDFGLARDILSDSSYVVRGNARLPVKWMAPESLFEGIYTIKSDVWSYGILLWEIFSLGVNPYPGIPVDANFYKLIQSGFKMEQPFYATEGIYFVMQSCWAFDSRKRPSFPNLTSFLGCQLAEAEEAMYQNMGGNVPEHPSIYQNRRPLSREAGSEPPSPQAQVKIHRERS", "assay": "Inhibition of FLT3 in Balb/c mouse BMDCs assessed as suppression of FLT3L-induced mDC formation measured as upper right quadrant cells level treated on day 9 post 9 days of FLT3L-stimulation measured after 24 hrs by CD11c PerCP and I-A/I-E (MHC class II) FITC staining based flow cytometric analysis (reference value: 21%)", "design": "scale not given: the % may be the effect or the level left", "procedure,_shortened": "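BALB/c bone marrow cells were cultured at 1×10^6/ml with FLT3L in supplemented RPMI-1640 for 9 days. Compound in DMSO or 0.1% DMSO was added on day 9 for 24 h. Cells were stained for 30 min with CD11c PerCP plus B220 FITC (pDC: CD11c+ B220+) or MHC II FITC (mDC: CD11c+ MHC II+), then analysed by flow cytometry. Three independent experiments.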"}, "[2]": {"system": "BMDC", "assay": "Decrease in IL23 level in Balb/c mouse BMDCs at 10 nM treated on day 9 post 9 days of FLT3L-stimulation measured after 12 hrs by ELISA", "type": "functional, cell-based", "procedure,_shortened": "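BALB/c bone marrow cells were plated at 1×10^6/ml in RPMI-1640 with 10% FCS, 10^-4 M 2-ME, pyruvate, antibiotics and FLT3L for 9 days. On day 9, compound in DMSO or 0.1% DMSO was added. After 12 h, supernatant IFN-γ and IL-23 were measured by ELISA. Three independent experiments.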"}, "[3]": {"organism": "Mus musculus", "assay": "Antipsoriatic activity in K14-VEGF transgenic mouse model of psoriasis assessed as decrease in DC cells expressing FLT3 and CD11c in psoriatic lesion at 0.05% applied tropically over lesion for continuous 29 days by flow cytometric analysis relative to control", "type": "functional"}, "[4]": {"organism": "Mus musculus", "assay": "Antipsoriatic activity in K14-VEGF transgenic mouse model of psoriasis assessed as lower right quadrant DC cells expressing FLT3 and CD11c in psoriatic plaque lesion at 0.05% applied tropically over lesion for continuous 29 days by flow cytometric analysis (reference value: 8.88%)", "type": "functional"}, "[5]": {"organism": "Mus musculus", "assay": "Antipsoriatic activity in K14-VEGF transgenic mouse model of psoriasis assessed as decrease in CD8 expression in psoriatic lesion at 0.05% applied tropically over lesion for continuous 29 days by immunohistochemical analysis relative to vehicle control", "type": "functional", "design": "scale not given: the % may be the effect or the level left", "procedure,_shortened": "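K14-VEGF mice were treated topically with 0.05% cream or vehicle for 29 days, n=3 per group. Ear skin was paraffin-embedded, cut into 4-µm sections and immunostained. Staining was quantified in 5 random fields, reported as mean ± SD.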"}, "[6]": {"organism": "Mus musculus", "assay": "Antipsoriatic activity in K14-VEGF transgenic mouse model of psoriasis assessed as decrease in Th17 cell formation in lymph node at 0.05% applied tropically over lesion for 29 days by flow cytometric analysis relative to vehicle-treated control", "type": "functional, organism-based", "procedure,_shortened": "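K14-VEGF mice were treated topically for 29 days with 0.05% cream or vehicle. Lymph node cells were surface-stained with anti-CD4 PE, then fixed and permeabilised. They were stained with FITC anti-IL-17 and analysed by flow cytometry, three mice, mean ± SD.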"}, "[7]": {"organism": "Mus musculus", "assay": "Antipsoriatic activity in K14-VEGF transgenic mouse model of psoriasis assessed as lower left quadrant FLT3+/CD11c+/MHC-II+ mDC cells in psoriatic plaque lesion at 0.05% applied tropically over lesion for continuous 29 days by flow cytometric analysis (reference value: 1.09%)"}},
  "note": "Calls of active or inactive are those of the source. The rule behind the calls is not given here.",
  "data": [
    {"compound": "CC(C)(C)c1cc(NC(=O)Nc2ccc(Oc3ncnc4[nH]ncc34)c(F)c2)no1", "values": [
      {"measurement": "Activity", "setting": "[1]", "result": 16.7, "unit": "%"},
      {"measurement": "inhibition", "setting": "[2]", "result": "Active"},
      {"measurement": "inhibition (INH)", "setting": "[3]", "result": 69.6, "unit": "%"},
      {"measurement": "Activity", "setting": "[4]", "result": 2.1, "unit": "%"},
      {"measurement": "Activity", "setting": "[5]", "result": 79, "unit": "%"},
      {"measurement": "Activity", "setting": "[6]", "result": "Active"},
      {"measurement": "Activity", "setting": "[7]", "result": 1.54, "unit": "%"}
    ]}
  ]
}
